Results as given in ChEMBL document CHEMBL4138227, “Identification of an oxime-containing C-glucosylarene as a potential inhibitor of sodium-dependent glucose co-transporter 2” (Eur J Med Chem, 2018).
One block for each compound: values may come before it.

Assays:
[1] = target: T1, Sodium/glucose cotransporter 2 (Homo sapiens, UniProt P31639); assay: Inhibition of human SGLT2 expressed in CHO cells assessed as reduction in [14C]AMG uptake after 1 hr by microbeta counting method; assay type: cell-based
T1 sequence (P31639 whole entry): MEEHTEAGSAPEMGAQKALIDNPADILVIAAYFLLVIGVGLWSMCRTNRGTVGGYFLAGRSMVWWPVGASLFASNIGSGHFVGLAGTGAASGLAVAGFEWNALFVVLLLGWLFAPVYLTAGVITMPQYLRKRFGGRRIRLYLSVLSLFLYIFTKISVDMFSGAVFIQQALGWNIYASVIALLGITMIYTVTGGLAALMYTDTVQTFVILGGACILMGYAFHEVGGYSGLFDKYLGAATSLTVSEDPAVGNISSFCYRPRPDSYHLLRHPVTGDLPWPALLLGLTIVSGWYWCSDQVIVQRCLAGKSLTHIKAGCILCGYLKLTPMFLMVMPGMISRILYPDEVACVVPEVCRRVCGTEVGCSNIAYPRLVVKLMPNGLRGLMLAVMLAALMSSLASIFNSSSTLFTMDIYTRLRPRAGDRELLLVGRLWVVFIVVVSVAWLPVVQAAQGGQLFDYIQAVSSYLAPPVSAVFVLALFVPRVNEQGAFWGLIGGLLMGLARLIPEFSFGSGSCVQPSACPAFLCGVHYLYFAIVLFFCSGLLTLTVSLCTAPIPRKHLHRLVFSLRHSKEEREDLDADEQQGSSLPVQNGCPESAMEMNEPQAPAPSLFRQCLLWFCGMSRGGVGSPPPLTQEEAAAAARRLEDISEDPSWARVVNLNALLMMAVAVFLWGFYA
Outline: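 CHO cells stably expressing human SGLT2 (or SGLT1); inhibition of sodium-dependent uptake of [14C]α-methyl-D-glucopyranoside measured; EC50 from at least two independent experiments, each in triplicate.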

[2] = Cmax in Sprague-Dawley rat at 1.1 mg/kg, po; assay type: ADME, organism-based; parameters: dose 1.1 mg/kg, route oral; settings: in vivo
[3] = Elimination half life in Sprague-Dawley rat at 1.1 mg/kg, po; assay type: ADME, organism-based; settings: in vivo, read-out: beta t1/2 (converted)
[4] = Tmax in Sprague-Dawley rat at 1.1 mg/kg, po; assay type: ADME, organism-based; settings: in vivo
[5] = AUC (0 to infinity) in Sprague-Dawley rat at 1.1 mg/kg, po; assay type: ADME, organism-based; parameters: dose 1.1 mg/kg, time infinity, route oral; settings: in vivo
Outline: (§1)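 Rats got a single intravenous or oral dose, with 3 animals per route. Pharmacokinetic parameters were derived, including T1/2, clearance, Vss, Cmax, Tmax, AUC(0-inf) and oral bioavailability (F).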

[6] = Oral bioavailability in Sprague-Dawley rat at 1.1 mg/kg; assay type: ADME, organism-based; settings: in vivo
[7] = Elimination half life in Sprague-Dawley rat at 1.1 mg/kg, iv; assay type: ADME, organism-based; settings: in vivo, read-out: beta t1/2 (converted)
[8] = Clearance in Sprague-Dawley rat at 1.1 mg/kg, iv; assay type: ADME, organism-based; settings: in vivo
[9] = Volume of distribution at steady state in Sprague-Dawley rat at 1.1 mg/kg, iv; assay type: ADME, organism-based; settings: in vivo, read-out: Vdss
[10] = AUC (0 to infinity) in Sprague-Dawley rat at 1.1 mg/kg, iv; assay type: ADME, organism-based; parameters: dose 1.1 mg/kg, route intravenous, time infinity; settings: in vivo; outline: as §1
[11] = Elimination half life in Sprague-Dawley rat at 1 mg/kg, iv; assay type: ADME, organism-based; settings: in vivo, read-out: beta t1/2 (converted)
[12] = Clearance in Sprague-Dawley rat at 1 mg/kg, iv; assay type: ADME, organism-based; settings: in vivo
[13] = Volume of distribution at steady state in Sprague-Dawley rat at 1 mg/kg, iv; assay type: ADME, organism-based; settings: in vivo, read-out: Vdss
[14] = AUC (0 to infinity) in Sprague-Dawley rat at 1 mg/kg, iv; assay type: ADME, organism-based; parameters: dose 1 mg/kg, time infinity, route intravenous; settings: in vivo; outline: as §1
[15] = Elimination half life in Sprague-Dawley rat at 1 mg/kg, po; assay type: ADME, organism-based; settings: in vivo, read-out: beta t1/2 (converted)
[16] = Cmax in Sprague-Dawley rat at 1 mg/kg, po; assay type: ADME, organism-based; parameters: dose 1 mg/kg, route oral; settings: in vivo
[17] = Tmax in Sprague-Dawley rat at 1 mg/kg, po; assay type: ADME, organism-based; settings: in vivo
[18] = AUC (0 to infinity) in Sprague-Dawley rat at 1 mg/kg, po; assay type: ADME, organism-based; parameters: dose 1 mg/kg, time infinity, route oral; settings: in vivo; outline: as §1
[19] = Oral bioavailability in Sprague-Dawley rat at 1 mg/kg; assay type: ADME, organism-based; settings: in vivo
Rattus norvegicus [20] = assay: In vivo inhibition of SGLT2 in Sprague-Dawley rat assessed as urinary glucose excretion per 200 gram of body weight at 0.1 mg/kg, po administered as single dose measured after 24 hrs; assay type: functional
Outline: (§2)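 Normal SD rats given a single oral dose (0.1, 1, 10 or 50 mg/kg) or vehicle; urine collected over 24 h and glucose excretion expressed as mg per 200 g body weight; mean ± SEM, n = 4/group (vehicle n = 8).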

Rattus norvegicus [21] = assay: In vivo inhibition of SGLT2 in Sprague-Dawley rat assessed as urinary glucose excretion per 200 gram of body weight at 1 mg/kg, po administered as single dose measured after 24 hrs; assay type: functional; outline: as §2
Rattus norvegicus [22] = assay: In vivo inhibition of SGLT2 in Sprague-Dawley rat assessed as urinary glucose excretion per 200 gram of body weight at 10 mg/kg, po administered as single dose measured after 24 hrs; assay type: functional; outline: as §2
Rattus norvegicus [23] = assay: In vivo inhibition of SGLT2 in Sprague-Dawley rat assessed as urinary glucose excretion per 200 gram of body weight at 50 mg/kg, po administered as single dose measured after 24 hrs; assay type: functional; outline: as §2
Rattus norvegicus [24] = assay: In vivo inhibition of SGLT2 in Sprague-Dawley rat assessed as increase in urinary glucose excretion per 200 gram of body weight at 0.1 to 50 mg/kg, po administered as single dose measured after 24 hrs relative to control; assay type: functional
Outline: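 Normal Sprague-Dawley rats were given a single oral dose of 0.1, 1, 10 or 50 mg/kg. Urine was collected over 24 h and glucose excretion expressed as mg glucose per 200 g body weight, relative to vehicle controls. Groups were n = 4, with vehicle n = 8. Data are mean ± SEM; p < 0.05 vs vehicle.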

Rattus norvegicus [25] = assay: Antihyperglycemic activity in streptozotocin-induced diabetic Sprague-Dawley rat model assessed as reduction in blood glucose level at 0.1 to 10 mg/kg, po administered as single dose measured after 5 hrs relative to control; assay type: functional; parameters: scale not given: the % may be the effect or the level left
Outline: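 STZ-diabetic SD rats (blood glucose >450 mg/dL), single oral dose 0.1 or 10 mg/kg or vehicle; tail-vein blood sampled at 0 (predose), 0.5, 1, 2, 3, 4 and 5 h for glucose; reduction expressed versus vehicle control; mean ± SEM, n = 6/group.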

hERG (KCNH2) = hERG (KCNH2) (Homo sapiens, UniProt Q12809); assay: Inhibition of human ERG at 10 uM by radioligand assay relative to control
Sequence of hERG (KCNH2) (Q12809 whole entry): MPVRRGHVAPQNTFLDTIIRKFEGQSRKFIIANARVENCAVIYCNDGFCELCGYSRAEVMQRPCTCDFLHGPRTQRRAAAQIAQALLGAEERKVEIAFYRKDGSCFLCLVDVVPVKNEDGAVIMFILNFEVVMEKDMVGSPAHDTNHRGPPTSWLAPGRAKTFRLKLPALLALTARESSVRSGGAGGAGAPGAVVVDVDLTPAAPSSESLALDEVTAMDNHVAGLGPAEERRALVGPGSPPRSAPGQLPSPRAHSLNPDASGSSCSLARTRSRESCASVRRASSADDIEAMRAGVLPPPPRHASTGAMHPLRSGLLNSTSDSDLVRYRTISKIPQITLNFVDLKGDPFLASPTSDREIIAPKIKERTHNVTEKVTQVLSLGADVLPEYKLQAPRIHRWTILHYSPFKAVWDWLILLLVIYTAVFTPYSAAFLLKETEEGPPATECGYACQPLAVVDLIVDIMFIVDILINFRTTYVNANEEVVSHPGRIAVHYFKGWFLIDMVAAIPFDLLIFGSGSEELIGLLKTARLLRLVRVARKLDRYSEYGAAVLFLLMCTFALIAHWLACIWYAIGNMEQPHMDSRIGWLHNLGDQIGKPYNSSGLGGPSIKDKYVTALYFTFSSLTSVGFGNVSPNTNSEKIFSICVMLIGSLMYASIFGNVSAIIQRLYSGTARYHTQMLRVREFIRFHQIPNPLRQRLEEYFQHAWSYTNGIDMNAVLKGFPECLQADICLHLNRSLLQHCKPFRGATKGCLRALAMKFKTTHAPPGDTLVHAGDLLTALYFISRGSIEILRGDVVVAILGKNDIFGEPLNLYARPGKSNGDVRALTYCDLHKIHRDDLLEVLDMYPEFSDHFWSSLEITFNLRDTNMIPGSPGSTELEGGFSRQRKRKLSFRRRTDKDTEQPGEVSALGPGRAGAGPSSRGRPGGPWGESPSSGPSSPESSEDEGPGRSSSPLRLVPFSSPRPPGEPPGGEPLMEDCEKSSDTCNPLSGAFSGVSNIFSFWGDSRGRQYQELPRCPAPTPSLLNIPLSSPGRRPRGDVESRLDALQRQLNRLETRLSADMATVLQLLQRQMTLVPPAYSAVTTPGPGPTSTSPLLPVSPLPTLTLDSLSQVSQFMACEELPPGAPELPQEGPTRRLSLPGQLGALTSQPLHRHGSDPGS
Outline: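 hERG radioligand binding assay run externally by a contract laboratory; test compound at 10 µM, percent inhibition reported.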

EC50 [1]: 95 nM
SMILES: CCOc1ccc(Cc2cc([C@@H]3O[C@H](CNO)[C@@H](O)[C@H](O)[C@H]3O)ccc2Cl)cc1

EC50 [1]: 370 nM
SMILES: CCOc1ccc(Cc2cc([C@@H]3O[C@H](/C=N/Nc4ccc([N+](=O)[O-])cc4)[C@@H](O)[C@H](O)[C@H]3O)ccc2Cl)cc1

EC50 [1]: 335 nM
SMILES: CCO/N=C/[C@H]1O[C@@H](c2ccc(Cl)c(Cc3ccc(OCC)cc3)c2)[C@H](O)[C@@H](O)[C@@H]1O

EC50 [1]: 396 nM
SMILES: CCC#CCO/N=C/[C@H]1O[C@@H](c2ccc(Cl)c(Cc3ccc(OCC)cc3)c2)[C@H](O)[C@@H](O)[C@@H]1O

EC50 [1]: 395 nM
SMILES: CCOc1ccc(Cc2cc([C@@H]3O[C@H](/C=N/NC(C)=O)[C@@H](O)[C@H](O)[C@H]3O)ccc2Cl)cc1

EC50 [1]: 88 nM | Cmax [2]: 34.5 ng/mL | half-life [3]: 1.2 h | Tmax [4]: 0.7 h | AUC(0-inf) [5]: 73 ng·h/mL | bioavailability [6]: 7.1% | half-life [7]: 0.7 h | clearance [8]: 17.6 mL/min/kg | Vd [9]: 0.8 L/kg | AUC(0-inf) [10]: 1030 ng·h/mL
SMILES: CCOc1ccc(Cc2cc([C@@H]3O[C@H](/C=N/NCCO)[C@@H](O)[C@H](O)[C@H]3O)ccc2Cl)cc1

EC50 [1]: 208 nM
SMILES: CCOc1ccc(Cc2cc([C@@H]3O[C@H](/C=N/NC(=O)c4ccsc4)[C@@H](O)[C@H](O)[C@H]3O)ccc2Cl)cc1

EC50 [1]: 63 nM | half-life [11]: 1.9 h | clearance [12]: 16.5 mL/min/kg | Vd [13]: 1.8 L/kg | AUC(0-inf) [14]: 1070 ng·h/mL | half-life [15]: 3 h | Cmax [16]: 67.2 ng/mL | Tmax [17]: 1.3 h | AUC(0-inf) [18]: 352 ng·h/mL | bioavailability [19]: 32.8%
SMILES: CCOc1ccc(Cc2cc([C@@H]3O[C@H](CNOC)[C@@H](O)[C@H](O)[C@H]3O)ccc2Cl)cc1

EC50 [1]: 8540 nM
SMILES: CCOc1ccc(Cc2cc([C@@H]3O[C@H](/C=N/OCCC(C)(C)C)[C@@H](O)[C@H](O)[C@H]3O)ccc2Cl)cc1

EC50 [1]: 429 nM
SMILES: CCOc1ccc(Cc2cc([C@@H]3O[C@H](/C=N/NC4=NCCN4)[C@@H](O)[C@H](O)[C@H]3O)ccc2Cl)cc1

EC50 [1]: 1950 nM
SMILES: CCOc1ccc(Cc2cc([C@@H]3O[C@H](/C=N/OCC4CC4)[C@@H](O)[C@H](O)[C@H]3O)ccc2Cl)cc1

EC50 [1]: 173 nM
SMILES: CCOc1ccc(Cc2cc([C@@H]3O[C@H](/C=N/NC(=O)c4ccncc4)[C@@H](O)[C@H](O)[C@H]3O)ccc2Cl)cc1

EC50 [1]: 46 nM | half-life [11]: 4.7 h | clearance [12]: 5 mL/min/kg | Vd [13]: 1.8 L/kg | Cmax [2]: 239 ng/mL | AUC(0-inf) [14]: 3270 ng·h/mL | half-life [3]: 9 h | Tmax [4]: 1 h | AUC(0-inf) [5]: 2270 ng·h/mL | bioavailability [6]: 64%
SMILES: CCOc1ccc(Cc2cc([C@@H]3O[C@H](/C=N/O)[C@@H](O)[C@H](O)[C@H]3O)ccc2Cl)cc1
Activity (Rattus norvegicus [20]): 275 mg | Activity (Rattus norvegicus [21]): 2215 mg | Activity (Rattus norvegicus [22]): 1935 mg | Activity (Rattus norvegicus [23]): 2732 mg | fold change (FC) (Rattus norvegicus [24]): 476 - 4730 | Activity (Rattus norvegicus [25]): 44% | inhibition at 10 µM (hERG (KCNH2)): 2%

EC50 [1]: 151 nM
SMILES: CCOc1ccc(Cc2cc([C@@H]3O[C@H](CNNC(=O)c4ccco4)[C@@H](O)[C@H](O)[C@H]3O)ccc2Cl)cc1
